High-throughput results: PubChem BioAssay, several laboratories
The entries come from a sample that favours hits as a whole.
CHOP inh – inhibitors of CHOP promoter induction, primary screen, cell-based, unfolded protein response, luciferase reporter; CHO-K1 CHOP-promoter luciferase, tunicamycin-induced, 15-18 h; actives 3.8% (n = 220,000); AID 2732, 2010; inhibition, % at 10 µM;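 active = compounds that reduced the stress-induced luciferase reporter signal by more than about 70% of percent inhibition, limit read from the data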
CHOP UPR activ – activators of apoptotic CHOP UPR arm, primary screen, cell-based, CHO-CHOP luciferase reporter, luminescence, uHTS; actives 0.34% (n = 330,000); UPR activation; percent of tunicamycin response over DMSO baseline; activation, % at 10 µM;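 active = at 10 µM dose, activation of 40% or more, normalized to positive control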
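Evaluation: % reporter activation, DMSO baseline versus tunicamycin full activation; System: CHO-CHOP luciferase reporter cell line; Input: 500 cells/well; Incubation: 6 h compound treatment, 37 °C; Measured by: Steady-Glo luciferase luminescence; Dosing: one dose, 10 µM in 0.5% DMSO; Buffer or medium: F12 medium, 10% FBS; Benchmarks: positive tunicamycin 10 µg/mL, negative DMSO alone.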
T cruzi inh – inhibitors of intracellular T. cruzi growth, primary screen, luminescence, NIH3T3 host cells. inhibition, % (test concentration not listed). T. cruzi beta-gal in NIH3T3, 90 h. actives 1.4% (n = 300,000);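 active = mean inhibition across valid replicates above about 55%, limit read from the data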;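 note: signal also drops with host cell toxicity which is not excluded here; higher percent means less beta-gal luminescence so fewer parasites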
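System: NIH/3T3 fibroblasts plus reporter T. cruzi. Medium: DMEM plus 2% FBS. Probe or stimulus: 5000 reporter trypomastigotes per well. Compound: single 50 nL compound addition per well in DMSO. Incubation: co-culture of at least 90 h after 3 h attachment. Detection: GalScreen β-gal luminescence, detergent lysis, 60 min. Evaluation: parasite load inhibition, %.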
Lmaj promast – Leishmania major promastigote growth inhibition, primary screen. Leishmania major promastigotes, resazurin fluorescence viability. inhibition, % at 10 µM. actives 9% (n = 200,000); in the data active = inhibition above about 50%;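 note: promastigotes grown with compound for 44 hours at 28 °C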
Dynein transport – inhibitors of GR-EGFP nuclear translocation, primary screen, dynein cargo transport inhibitor project, imaging, high-content, 3617.4 mouse cells; actives 0.47% (n = 220,000); AID 1381, 2008; z-score, hits read low; test concentration mostly 20 µM; stimulated with dexamethasone, 1 µM; stronger effect = lower value;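 active = plate z-score of nuclear minus cytoplasmic receptor signal below a set negative limit, without overly bright fluorescence or cell loss, cut at about -3.5 in these data, passing the limit was not always enough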;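 note: z-score of nuclear minus cytoplasmic ring GR-EGFP intensity difference per well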
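medium = tetracycline-free induction medium containing charcoal-stripped FBS | probe or stimulus = dexamethasone, 1.0 µM final | timing = 48 h induction, then 1 h compound, then 30 min agonist, 37 °C | detection = automated 10x imaging of fixed Hoechst-stained cells | read-out basis = nuclear versus cytoplasmic GR-EGFP signal, averaged per well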
XBP1 UPR activ – activators of adaptive XBP1 UPR arm, primary screen, cell-based, CHO-XBP1 luciferase reporter, luminescence, uHTS; IRE1-XBP1 UPR activation; percent of tunicamycin response, DMSO as zero; activation, % at 20 µM; actives 0.33% (n = 330,000);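 active = versus positive control, 20 µM dose yields 30% or more activation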
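incubation = overnight seeding at 37 °C, 6 h compound treatment at 37 °C | assay system = CHO-XBP1 cells stably carrying IRE1-XBP1-driven luciferase reporter | input = 1000 cells per well | detection = luciferase luminescence | dosing = single point, 20 µM final compound, 1% DMSO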
L major 1uM – Leishmania major promastigote growth inhibition, confirmation, 1 µM repeat of primary hits | actives 13% (n = 1,100) | inhibition, % at 1 µM | L. major promastigote growth, resazurin fluorescence, 48 h | shares compounds with Lmaj promast;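 active = inhibition above about 50% in both repeat tests, limit read from the data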
Numbers stand for hits; . = inactive; / = not tested or not shown.

SMILES	CHOP inh	CHOP UPR activ	T cruzi inh	Lmaj promast	Dynein transport	XBP1 UPR activ	L major 1uM
Cc1nc2ccc(Cl)cc2c(-c2ccccc2)c1CC(=O)O	.	.	.	54	.	.	.
O=S(=O)(NC(=NCCc1ccc(Cl)cc1)c1ccccc1Cl)c1cccs1	.	.	.	100	.	.	.
NNC(=O)c1cc(-c2cccs2)nc2ccccc12	.	.	.	/	.	.	/
O=C(CSc1ccc2nnc(-c3ccc(Cl)cc3)n2n1)N1CCCC1	/	.	.	/	/	.	/
Cn1c(CC(=O)Nc2ccccc2)c(Sc2ccccc2)c2ccccc21	.	.	.	.	.	.	/
Cc1cccc(C(=O)Nc2cccc(C(=O)N3CCOCC3)c2)c1	.	.	.	.	.	.	/
O=S(=O)(c1ccccc1)n1ccc(-c2cnc(-c3ccccc3)s2)n1	.	.	.	.	.	.	/
O=C(O)c1ccc(N=NN2CCCCCC2)cc1	.	.	.	59	.	.	.
c1ccc(Nc2nc(-c3cccs3)cs2)nc1	.	.	.	.	.	.	/
Cc1cccc(Cn2nnc3c2C(=O)c2ccccc2C3=O)c1	.	.	61	100	.	.	.
COc1ccc(C2=NCC(CSc3nnc(-c4ccc5c(c4)OCO5)o3)S2)cc1 (stereo unspecified)	.	.	57	88	.	.	91
CC1CCCC(C)N1C(=O)c1cccc2c1-c1ccccc1/C2=N/O (stereo unspecified)	.	.	/	.	.	.	/
CC(C)c1cc(NC(=O)c2ccccc2)cc(C(C)C)c1O	.	.	.	.	.	.	/
Cc1ccc(S(=O)(=O)c2ccc(Oc3cccc(C)c3)cc2)cc1	.	.	.	74	.	.	85
CCC(=O)Nc1nc2ccccc2n1Cc1ccccc1	.	.	.	.	.	.	/
COc1ccc(C)cc1NS(=O)(=O)c1ccc2c(c1)N(C)CCO2	/	.	.	/	/	.	/
Cc1ccc([N+](=O)[O-])cc1N=Nc1c(-c2ccc([N+](=O)[O-])cc2)[nH]n(C(N)=S)c1=O	78	/	.	88	.	/	.
CC(=O)Nc1ccc(S(=O)(=O)NCCSCc2ccccc2Cl)cc1	.	.	.	68	.	.	.
N#Cc1ccc(-c2csc(NC3=NCCCCC3)n2)cc1	.	/	.	87	.	/	.
Cc1[nH]c2c(Br)cccc2c1[C@H]1[C@@H](CC#N)C1(C)C	72	.	.	99	.	.	.
Cc1cccc(N2CCN(C(=O)c3ccc(-n4cncn4)c([N+](=O)[O-])c3)CC2)c1C	/	.	.	/	/	.	/
O=[N+]([O-])c1ccc2c(c1)c(-c1ccccc1)nc1nncn12	.	/	.	56	.	/	.
CCCCC(CC)C(=O)NCC(C)NC(=O)C(CC)CCCC (stereo unspecified)	.	.	.	61	.	.	.
Cc1nc(NC2CCCCC2)c2nnn(Cc3ccccc3Cl)c2n1	/	.	.	/	/	.	/
NC(=O)CN(N=Nc1cccc([N+](=O)[O-])c1)c1cccc([N+](=O)[O-])c1	.	.	.	55	.	.	.
SMILES	CHOP inh	CHOP UPR activ	T cruzi inh	Lmaj promast	Dynein transport	XBP1 UPR activ	L major 1uM
O=c1c2[nH]c3ccccc3c2ncn1C1CCCCC1	.	.	.	.	.	.	/
CC(=O)N1CCCC(C(=O)c2ccc3c4c(cccc24)CC3)C1 (stereo unspecified)	.	.	.	.	.	.	/
CCOC(=O)CSC1=C(C#N)C(c2ccccc2)C(C(C)=O)=C(C)N1 (stereo unspecified)	.	.	.	.	.	.	/
Cc1ccc(NC(=O)N2CCCN(Cc3ccc(F)cc3)C2)cc1C	.	.	.	94	.	.	53
CSc1ccccc1NC(=O)CN(Cc1ccccc1)S(C)(=O)=O	.	.	.	.	.	.	/
O=C(Nc1cnccn1)c1ccc(F)cc1Cl	/	.	.	/	/	.	/
COC(=O)C[N+](C)(C)CC#Cc1ccccc1	.	.	.	53	.	.	.
Cc1ccc(S(=O)(=O)c2c(C)nn(-c3ccccc3)c2OC(=O)c2ccc(Br)o2)cc1	.	/	/	53	.	/	.
COC(=O)c1[nH]c2ccccc2c1CN1CCOCC1	/	.	.	/	/	.	/
Cc1csc(NC(=O)CSc2nc(=O)[nH]c3c2CCCC3)n1	/	.	.	/	/	.	/
O=C(NC1CCCCC1)C(c1ccco1)N(C(=O)c1csnn1)c1cccc(Cl)c1 (stereo unspecified)	/	.	.	/	/	.	/
Cc1ccc(C2=NNC(=O)C(c3ccc(Cl)cc3)C2)cc1 (stereo unspecified)	96	.	.	70	.	.	.
CN(C)c1ccc(NC(=O)CCN2C(=O)c3cccc([N+](=O)[O-])c3C2=O)cc1	/	.	.	/	/	.	/
Cc1ccc2cccc(Oc3ncnc4sc(C)c(C)c34)c2n1	.	.	.	90	.	.	.
CC(C)Cc1nc2ccccc2n1CCc1ccccc1	.	.	.	56	.	.	.
CCOc1ccc(C2/C(=C(\O)c3cccc(OC)c3)C(=O)C(=O)N2c2ccccn2)cc1OC (stereo unspecified)	.	.	.	/	.	.	/
CCCCNc1cc(NC(C)=O)cc2cc(OC)c(OC)cc12	/	.	.	100	.	.	.
On1onc2c3cc(-c4ccccc4)nc3ccc21	/	.	/	100	.	.	.
COc1ccccc1-n1c(=O)[nH]c2c(C(N)=O)nc(C3CCCCC3)nc21	.	.	.	84	.	.	.
Cc1cccc(-n2c3nc(=O)[nH]c(=O)c-3cc3cc([N+](=O)[O-])ccc32)c1	.	/	.	95	.	/	.
CC(=O)/C(=N/Nc1cccc(C)c1)N1CCOCC1	.	.	.	64	.	.	.
CCn1cc(CNCc2cn(C)nc2-c2ccc(C3CCCCC3)cc2)cn1	.	/	.	95	.	/	.
CN(C)c1nc(-c2ccccn2)nnc1-c1ccccc1	.	.	.	100	.	.	74
CCOC(=O)C1=C(C)Nc2nc(SCC)nn2C1c1ccc(OC)cc1 (stereo unspecified)	.	.	.	.	.	.	/
CCOC(=O)N1CCN(c2nc(N(c3ccccc3)c3ccccc3)nc(-n3ccnc3)n2)CC1	.	.	.	/	.	.	/
CCOC(=O)C1(Cc2cccc(OC)c2)CCN(Cc2cnc(C)s2)CC1	.	.	.	.	.	.	/
O=c1c2sc3nc(N4CCOCC4)c4c(c3c2ncn1CCc1ccccc1)CCCC4	.	.	/	74	.	.	.
